Experimental data pooled from the literature.
Protocols differ between the studies behind these lines.
Target: Dual specificity mitogen-activated protein kinase kinase 7 (MAP2K7, Homo sapiens, UniProt O14733)
One construct used (O14733 1-419): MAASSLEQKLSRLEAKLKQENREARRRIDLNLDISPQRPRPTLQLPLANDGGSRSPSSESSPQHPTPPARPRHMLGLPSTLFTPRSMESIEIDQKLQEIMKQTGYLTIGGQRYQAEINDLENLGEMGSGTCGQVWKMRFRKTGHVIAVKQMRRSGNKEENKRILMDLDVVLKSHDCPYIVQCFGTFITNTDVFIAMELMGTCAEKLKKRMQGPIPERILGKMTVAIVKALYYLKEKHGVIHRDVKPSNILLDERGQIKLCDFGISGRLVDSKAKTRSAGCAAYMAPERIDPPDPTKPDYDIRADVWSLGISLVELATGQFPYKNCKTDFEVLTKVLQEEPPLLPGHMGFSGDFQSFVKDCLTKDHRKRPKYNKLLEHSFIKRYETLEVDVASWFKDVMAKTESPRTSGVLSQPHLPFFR

| SMILES | assay | setting | measurement | result |
| --- | --- | --- | --- | --- |
| Nc1ncnc2occ(-c3ccc(NC(=O)Nc4cc(C(F)(F)F)ccc4F)cc3)c12 | cell-free assay, inhibitor | 20 µM | remaining signal | 2.9% |
| CCN(CC)CCNC(=O)c1c(C)[nH]c(/C=C2\C(=O)Nc3ccc(F)cc32)c1C | enzyme activity, inhibitor | 10 µM | inhibition | 31% |
| N[C@@H]1CCN(c2nccc(-c3cnn4ncccc34)n2)C1 | binding | 1 µM | remaining binding | 100% |
| O=C(Nc1cnn(-c2csc(C(=O)NC3COC3)c2)c1)Nc1c(F)cccc1Cl | enzyme activity, inhibitor | 5 µM | remaining activity | 135% |
| F[C@@H]1CCN(c2nccc(-c3cnn4ncccc34)n2)C1 | binding | 1 µM | remaining binding | 100% |
| CC(C)(C)c1nc2c(s1)c1nc(N)ncc1c1ccc(NS(=O)(=O)c3c(F)cccc3F)c(F)c12 | enzyme activity, inhibitor, radiometric | 1 µM | remaining activity | 83% |
| Cc1cc(NC(=O)c2cccc(S(F)(F)(F)(F)F)c2)cc(-n2ccn3nc(-c4cccnc4)cc23)c1 | cell-free assay, competition with immobilised ligand | 1 µM | remaining binding | 89.7% |
| CC(C)(C)c1nc(-c2cccc(NS(=O)(=O)c3c(F)cccc3F)c2F)c(-c2ccnc(N)n2)s1 | enzyme activity, inhibitor, radiometric | 1 µM | remaining activity | 78% |
| Cc1sc(C(=O)NC2COC2)cc1-n1cc(NC(=O)Nc2c(F)cccc2Cl)cn1 | enzyme activity, inhibitor | 10 µM | remaining activity | 120% |
| Cc1ccc(C(=O)Nc2ccc(CN3CCN(C)CC3)c(C(F)(F)F)c2)cc1C#Cc1cnc2cccnn12 | enzyme activity, inhibitor | 23.5 nM | remaining activity | 75% |
| CNC(=O)c1cc(Oc2ccc(NC(=O)Nc3ccc(Cl)c(C(F)(F)F)c3)cc2)ccn1 | enzyme activity, inhibitor | 10 µM | inhibition | 40% |
| C[C@H](NC(=O)c1cnc2n1[C@](C)(Cc1ccc(C#N)cc1)C(=O)N2c1cc(Cl)c(F)c(Cl)c1)C(=O)NC1(c2ccccn2)CC1 | cell-free assay, competition with immobilised ligand | 1 µM | remaining binding | 100% |
